Activity calls are given as the source filed them. The rule behind the calls is not given here.
Legend:
[1] = tested on: Hepatocyte; experiment: Induction of progenitor morphology loss in mouse primary fetal liver cells expressing C/EBP-alpha p30 at 20 uM after 6 days by Cytospin stainig based microscopic analysis; type: functional, cell-based; settings: time 6.0 day
In short: (§1)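 Cebpap30/p30 cells left untreated or given 20 μM compound for 6 days. Fc receptors blocked with anti-CD16/CD32, then Mac-1 and Gr-1 staining by flow cytometry, with Mac-1/Gr-1 double-positive cells counted at the indicated time points. Cytospins stained with Kwik-Diff for microscopic morphology.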

[2] = tested on: Hepatocyte; experiment: Induction of myeloid differentiation in mouse primary fetal liver cells expressing C/EBP-alpha p30 assessed as upregulation of Mac-1/Gr-1 double positive cells at 20 uM after 6 days by flow cytometry analysis; type: functional, cell-based; settings: time 6.0 day; in short: as §1
[3] = tested on: Hepatocyte; experiment: Induction of myeloid differentiation in mouse primary fetal liver cells expressing C/EBP-alpha p30 assessed as upregulation of C3ar1 mRNA expression at 20 uM after 3 to 6 days by qRT-PCR analysis; type: functional, cell-based; settings: time 3-6 day
In short: (§2)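 Cebpap30/p30 cells in culture with 20 μM compound for the indicated periods. Total RNA (300 ng) reverse transcribed with oligo(dT); SYBR qPCR, quantified by 2−ddCt method; mean ± SD of triplicate experiments, t-test.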

[4] = biological target: Kappa-type opioid receptor (Homo sapiens) (UniProt P41145); experiment: Displacement of [3H]U69593 from human kappa receptor assessed as remaining activity at 1 uM after 60 mins by scintillation counting analysis relative to control
[5] = tested on: Hepatocyte; experiment: Induction of myeloid differentiation in mouse primary fetal liver cells expressing C/EBP-alpha p30 assessed as upregulation of Lilrb3 mRNA expression at 20 uM after 3 to 6 days by qRT-PCR analysis; type: functional, cell-based; settings: time 3-6 day; in short: as §2
[6] = biological target: T1, Alpha-1A adrenergic receptor (Rattus norvegicus) (UniProt P43140); experiment: Displacement of [3H]prazosin from rat […] brain alpha1 adrenergic receptor assessed as remaining activity at 1 uM after 60 mins by scintillation counting method relative to control; type: tissue-based
T1 sequence (whole entry): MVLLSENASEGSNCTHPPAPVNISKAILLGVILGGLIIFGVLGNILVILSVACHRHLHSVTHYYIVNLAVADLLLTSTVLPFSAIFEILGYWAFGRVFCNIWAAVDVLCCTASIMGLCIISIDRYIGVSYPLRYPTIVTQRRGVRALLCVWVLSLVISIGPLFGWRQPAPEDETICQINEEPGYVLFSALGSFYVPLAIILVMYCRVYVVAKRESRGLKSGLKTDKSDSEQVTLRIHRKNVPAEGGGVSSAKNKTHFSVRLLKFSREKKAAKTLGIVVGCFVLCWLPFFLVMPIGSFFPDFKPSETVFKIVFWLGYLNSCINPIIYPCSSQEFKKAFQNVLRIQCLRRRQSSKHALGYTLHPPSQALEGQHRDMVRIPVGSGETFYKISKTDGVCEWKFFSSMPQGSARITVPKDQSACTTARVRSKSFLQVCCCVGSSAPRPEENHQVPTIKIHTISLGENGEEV

[7] = biological target: Cyclin-dependent kinase 4/cyclin D1 (Homo sapiens) (UniProt P11802+P24385); experiment: Inhibition of CDK4/cycD1 (unknown origin) assessed as remaining activity at 1 uM relative to control; type: protein-complex assay
[8] = Antiproliferative activity against human acute myeloid leukemic cells harboring N-terminal CEBPA mutation assessed as vaibility at 5 uM after 72 hrs by cell titer glo luminescent cell viability assay relative to control; type: functional, Leukemia cell
In short: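 20,000 viable proliferating cells per well in triplicate, exposed to 5 μM compound or 0.05% DMSO for 72 h (3 days); CellTiter-Glo luminescence, normalized to DMSO for each patient sample; mean ± SD.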

[9] = tested on: Hepatocyte; experiment: Inhibition of colony formation in mouse primary fetal liver cells expressing C/EBP-alpha p30 at 5 to 20 uM after 7 day by colony formation assay; type: functional, cell-based; settings: dose 5-20 µM
In short: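 Primary Cebpap30/p30 fetal liver cells, maintained in DMEM/10% FCS with SCF, IL-6 and IL-3, plated at 1×10^4 cells in complete methylcellulose (M3434) with compound at the indicated concentrations; colonies scored 7 days later and normalized to DMSO for each genotype; mean ± SD of triplicate experiments.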

[10] = tested on: Hepatocyte; experiment: Induction of myeloid differentiation in mouse primary fetal liver cells expressing C/EBP-alpha p30 assessed as upregulation of Ccl9 mRNA expression at 20 uM after 3 to 6 days by qRT-PCR analysis; type: functional, cell-based; settings: time 3-6 day; in short: as §2
[11] = Toxicity in mouse bone marrow cells assessed as reduction in colony formation at 2.5 to 20 uM after 7 day by CFU assay; type: cell-based; settings: bone marrow cell, 168 h, dose 2.5-20 µM
[12] = biological target: Cyclin-dependent kinase 5/CDK5 activator 1 (Homo sapiens) (UniProt Q00535+Q15078); experiment: Inhibition of CDK5/p35 (unknown origin) assessed as remaining activity at 1 uM relative to control; type: protein-complex assay
[13] = tested on: Hepatocyte; experiment: Induction of myeloid differentiation in mouse primary fetal liver cells expressing C/EBP-alpha p30 assessed as upregulation of Lcn2 mRNA expression at 20 uM after 3 to 6 days by qRT-PCR analysis; type: functional, cell-based; settings: time 3-6 day; in short: as §2
[14] = tested on: Hepatocyte; experiment: Induction of myeloid differentiation in mouse primary fetal liver cells expressing C/EBP-alpha p30 assessed as upregulation of Lyz2 mRNA expression at 20 uM after 3 to 6 days by qRT-PCR analysis; type: functional, cell-based; settings: time 3-6 day; in short: as §2
[15] = biological target: CDK9/cyclin T1 (Homo sapiens) (UniProt O60563+P50750); experiment: Inhibition of CDK9/CycT1 (unknown origin) assessed as remaining activity at 1 uM relative to control; type: protein-complex assay
[16] = species on record: Homo sapiens; experiment: Binding affinity against WDR5 S91K mutant (unknown origin) at 50 uM by differential scanning fluorimetry
In short: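 Thermal shift of purified recombinant S91K-mutant WDR5 measured by differential scanning fluorimetry, with test compound at 50 μM run alongside a DMSO vehicle control.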

[17] = tested on: Hepatocyte; experiment: Antiproliferative activity against mouse primary fetal liver cells expressing C/EBP-alpha p30 assessed as reduction in cell viability after 72 hrs by cell TiterGlo luminescent cell viability assay; type: functional, cell-based
[18] = tested on: K562; experiment: Antiproliferative activity against human K562 cells assessed as reduction in cell viability after 72 hrs by cell TiterGlo luminescent cell viability assay; type: functional, cell-based

Cyclin-dependent kinase 5/CDK5 activator 1 (Homo sapiens), sequence (Q00535 whole entry): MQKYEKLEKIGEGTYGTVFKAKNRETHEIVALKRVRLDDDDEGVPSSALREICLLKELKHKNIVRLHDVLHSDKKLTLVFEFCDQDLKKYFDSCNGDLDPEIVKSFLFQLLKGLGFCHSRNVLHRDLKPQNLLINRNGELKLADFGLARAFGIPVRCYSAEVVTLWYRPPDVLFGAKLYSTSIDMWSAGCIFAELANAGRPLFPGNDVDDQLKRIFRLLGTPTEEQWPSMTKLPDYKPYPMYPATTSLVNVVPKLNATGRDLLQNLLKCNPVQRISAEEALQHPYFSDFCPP
Cyclin-dependent kinase 5/CDK5 activator 1 (Homo sapiens), sequence (Q15078 99-307 partner limits assumed): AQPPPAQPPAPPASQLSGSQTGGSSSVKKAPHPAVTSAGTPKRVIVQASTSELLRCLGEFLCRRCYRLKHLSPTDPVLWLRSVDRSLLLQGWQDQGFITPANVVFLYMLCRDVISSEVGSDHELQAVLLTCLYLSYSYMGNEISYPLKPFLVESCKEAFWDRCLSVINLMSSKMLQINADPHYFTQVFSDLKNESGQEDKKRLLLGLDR
Kappa-type opioid receptor (Homo sapiens), sequence (P41145 whole entry): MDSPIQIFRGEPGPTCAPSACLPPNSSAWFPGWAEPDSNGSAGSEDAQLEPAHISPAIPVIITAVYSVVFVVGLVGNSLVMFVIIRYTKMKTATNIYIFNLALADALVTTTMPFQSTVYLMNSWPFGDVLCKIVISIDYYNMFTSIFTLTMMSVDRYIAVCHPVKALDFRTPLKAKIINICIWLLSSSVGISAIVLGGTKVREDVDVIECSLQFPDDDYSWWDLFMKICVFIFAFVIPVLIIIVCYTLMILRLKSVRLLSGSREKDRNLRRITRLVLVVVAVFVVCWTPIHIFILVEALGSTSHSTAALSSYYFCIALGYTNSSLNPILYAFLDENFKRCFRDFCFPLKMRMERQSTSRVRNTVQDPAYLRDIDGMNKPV

SMILES	Activity [1]	Activity [2]	Activity [3]	Activity [4]	Activity [5]	Activity [6]	Activity [7]	Activity [8]	inhibition [9]	Activity [10]	Activity [11]	Activity [12]	Activity [13]	Activity [14]	Activity [15]	Activity [16]	Activity [17]	Activity [18]
CN1CCN(c2ccc(-c3cccc(CN4CCOCC4)c3)cc2NC(=O)c2c[nH]c(=O)cc2C(F)(F)F)CC1	Active	Active	Active	102%	Active	99%	102%	53%	Active	Active	Non-Toxic	102%	Active	Active	98%	inactive	–	–
O=C(Nc1cc(-c2cccc(CN3CCOCC3)c2)ccc1N1CCOCC1)c1c[nH]c(=O)cc1C(F)(F)F	–	–	–	–	–	–	–	–	–	–	–	–	–	–	–	–	inactive	inactive
